Experimental findings from ChEMBL document CHEMBL1129498, “Azole endothelin antagonists. 2. Structure-activity studies” (J Med Chem, 1996) are described below.

As a reminder, the IC50 is the midpoint of a concentration-inhibition curve.

Assay [1] has as its system MMQ. Briefly: Inhibitory activity was evaluated by measuring the PI hydrolysis in MMQ cell line. The assay is classed as functional, cell-based, Rattus norvegicus. The procedure, abridged: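 MMQ cells (0.4 × 10⁶ cells/mL) labeled 16 h with 10 µCi/mL [³H]myoinositol in RPMI, PBS-washed, then held 60 min in buffer A with protease inhibitors and 10 mM LiCl. Compound pre-incubated 5 min, then 1 nM ET-1 challenge for 30 min at 37 °C, stopped with chloroform-methanol. Total inositol phosphates extracted and taken from the aqueous phase by AG1-X8 anion-exchange batch chromatography.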

For assay [2], the target named is T1, Endothelin receptor type B (Sus scrofa, UniProt P35463).
T1 sequence (P35463 whole entry): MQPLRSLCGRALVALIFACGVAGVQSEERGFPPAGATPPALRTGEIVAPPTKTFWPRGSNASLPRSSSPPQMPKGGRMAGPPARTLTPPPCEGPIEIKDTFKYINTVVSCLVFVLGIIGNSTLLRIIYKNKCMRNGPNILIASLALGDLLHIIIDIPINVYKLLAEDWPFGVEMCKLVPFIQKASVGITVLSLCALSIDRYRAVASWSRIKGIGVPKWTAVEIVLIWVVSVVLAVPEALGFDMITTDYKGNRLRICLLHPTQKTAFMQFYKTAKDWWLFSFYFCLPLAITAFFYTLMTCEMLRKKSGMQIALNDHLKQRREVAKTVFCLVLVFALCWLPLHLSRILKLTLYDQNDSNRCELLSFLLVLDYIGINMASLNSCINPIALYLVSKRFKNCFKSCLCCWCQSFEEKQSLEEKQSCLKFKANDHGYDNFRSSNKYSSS
Briefly: Inhibitory activity was evaluated against ET- B Binding to Endothelin B receptor from porcine cerebellar membranes.

Assay [3] concerns the target T2, Endothelin-1 receptor (Rattus norvegicus, UniProt P26684).
T2 sequence (P26684 whole entry): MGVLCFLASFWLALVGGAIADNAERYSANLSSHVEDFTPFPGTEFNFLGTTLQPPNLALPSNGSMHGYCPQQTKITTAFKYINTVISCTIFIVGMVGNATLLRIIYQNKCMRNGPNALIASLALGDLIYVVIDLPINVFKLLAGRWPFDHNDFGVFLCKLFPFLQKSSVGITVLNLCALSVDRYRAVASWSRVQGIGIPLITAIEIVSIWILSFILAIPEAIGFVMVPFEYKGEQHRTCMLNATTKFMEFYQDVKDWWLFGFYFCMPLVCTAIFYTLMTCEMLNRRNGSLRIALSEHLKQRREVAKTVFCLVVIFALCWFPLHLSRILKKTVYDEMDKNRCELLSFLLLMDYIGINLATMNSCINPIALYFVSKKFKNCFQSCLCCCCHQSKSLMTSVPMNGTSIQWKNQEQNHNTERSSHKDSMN
Description: Inhibitory activity was evaluated against ET- A Binding to Endothelin A receptor in MMQ cell homogenates. The assay is classed as cell-free.

As to `Cc1oc([C@@H](Cc2cn(C)c3ccccc23)NC(=O)[C@H](CC(C)C)NC(=O)N2CCOC23CCCCC3)nc1C(=O)O`, the IC50 in assay [1] (Rattus norvegicus, MMQ) came out at 6.1 nM; in assay [2] it was 35 µM; in assay [3], 5.7 nM.

As to `Cc1oc([C@@H](Cc2cn(C)c3ccccc23)NC(=O)[C@H](CC(C)C)NC(=O)Nc2ccccc2F)nc1C(=O)O`, the IC50 in assay [1] (Rattus norvegicus, MMQ) was 26 nM; in assay [2] it was 2.4 µM; in assay [3], 17 nM.

In the case of `Cc1oc([C@@H](Cc2cn(C)c3ccccc23)NC(=O)[C@H](CC(C)C)NC(=O)Nc2ccccc2)nc1C(=O)O`, the IC50 in assay [1] (Rattus norvegicus, MMQ) stood at 53 nM; in assay [2] it was 30 µM; in assay [3], 16 nM.

As for `Cc1[nH]c([C@@H](Cc2cn(C)c3ccccc23)NC(=O)[C@H](CC(C)C)NC(=O)NC2CCCCC2)nc1C(=O)O`, the IC50 in assay [1] (Rattus norvegicus, MMQ) is 4.1 nM; in assay [2], 34 µM; in assay [3], 11 nM.

As for `Cc1[nH]c([C@@H](Cc2cn(C)c3ccccc23)NC(=O)[C@H](CC(C)C)NC(=O)NC2CC3CCC2C3)nc1C(=O)O` (stereo in doubt; 14p), the IC50 in assay [1] (mmq) is 36 nM; in assay [2], 9.5 µM; in assay [3], 19 nM.

Consider `Cc1oc([C@@H](Cc2cn(C)c3ccccc23)NC(=O)[C@H](CC(C)C)NC(=O)N2CCc3ccccc32)nc1C(=O)O`, for which the IC50 in assay [1] (Rattus norvegicus, MMQ) turned out to be 3.6 nM; in assay [2] it was 34 µM; in assay [3], 5.9 nM.

`Cc1[nH]c([C@@H](Cc2cn(C)c3ccccc23)NC(=O)[C@H](CC(C)C)NC(=O)Nc2ccccc2)nc1C(=O)O`: the IC50 in assay [1] (Rattus norvegicus, MMQ) stood at 1.3 nM; in assay [2] it was 37 µM; in assay [3], 7.6 nM.

With `Cc1[nH]c([C@@H](Cc2c[nH]c3ccccc23)NC(=O)[C@H](CC(C)C)NC(=O)N2CCCCCC2)nc1C(=O)O`, the IC50 is 780 nM in assay [1] (Rattus norvegicus, MMQ) and over 100 µM in assay [2].

Regarding `Cc1[nH]c([C@@H](Cc2cn(C)c3ccccc23)NC(=O)[C@H](CC(C)C)NC(=O)NC2CCCCCC2)nc1C(=O)O`, the IC50 worked out at 87 nM in assay [1] (Rattus norvegicus, MMQ); 42 µM in assay [2]; 60 nM in assay [3].

On to `Cc1oc([C@@H](Cc2c[nH]c3ccccc23)NC(=O)[C@H](CC(C)C)NC(=O)N2CCCCCC2)nc1C(=O)O`, for which the IC50 in assay [1] (Rattus norvegicus, MMQ) was 4500 nM; in assay [2], over 100 µM.

For `Cc1oc([C@@H](Cc2cn(C)c3ccccc23)NC(=O)[C@H](CC(C)C)NC(=O)N2CCCc3ccccc32)nc1C(=O)O`, the 50% inhibitory concentration (IC50) in assay [1] (Rattus norvegicus, MMQ) is 0.9 nM; in assay [2], 66 µM; in assay [3] it was 33 nM.

As to `Cc1[nH]c([C@@H](Cc2cn(C)c3ccccc23)NC(=O)[C@H](CC(C)C)NC(=O)NC2CCCC(C)C2)nc1C(=O)O` (some centres undefined), the IC50 in assay [1] (Rattus norvegicus, MMQ) is 8.6 nM; in assay [2], 22 µM; in assay [3], 26 nM.

On to `Cc1[nH]c([C@@H](Cc2cn(C)c3ccccc23)NC(=O)[C@H](CC(C)C)NC(=O)NC2CCCC2)nc1C(=O)O`, for which the IC50 in assay [1] (Rattus norvegicus, MMQ) was 43 nM; in assay [2], 67 µM; in assay [3] it was 37 nM.

As for `Cc1[nH]c([C@@H](Cc2cn(C)c3ccccc23)NC(=O)[C@H](CC(C)C)NC(=O)NC2CC3CCC2C3)nc1C(=O)O` (stereo in doubt; 14o), the IC50 was found to be 16 nM in assay [1] (mmq), 8.3 µM in assay [2] and 29 nM in assay [3].

With `Cc1[nH]c([C@@H](Cc2cn(C)c3ccccc23)NC(=O)[C@H](CC(C)C)NC(=O)NC2CCCCC2C)nc1C(=O)O` (some centres undefined), the IC50 in assay [2] came to 13 µM; in assay [3], 18 nM.

For `Cc1oc([C@@H](Cc2cn(C)c3ccccc23)NC(=O)[C@H](CC(C)C)NC(=O)NC23CC4CC(CC(C4)C2)C3)nc1C(=O)O`, the values for the IC50 in assay [2] and in assay [3] were 19 µM and 900 nM, respectively.
